# High-throughput results deposited in PubChem by several laboratories.
# V-ATPase pHluor – yeast V-ATPase proton transport regulation by pHLuorin; actives 0.37% (n = 350,000); AID 504577; response, % at 10 µM; S. cerevisiae, pHLuorin cytosolic pH fluorescence; in the data active means response mostly above about 7.3%, no sharp cut-off; inactive means mostly below about 5.4%; further: actives read high
# Dynein transport – dynein cargo transport inhibition | 3617.4 mouse cells, GR-EGFP nuclear translocation imaging; test concentration mostly 20 µM; stimulated with dexamethasone, 1 µM; active compounds read low | z-score, hits read low | actives 0.47% (n = 220,000);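 active means plate z-score of nuclear minus cytoplasmic receptor signal below a set negative limit, without overly bright fluorescence or cell loss, cut at about -3.5 in these data, passing the limit was not always enough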;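 further: z-score of nuclear minus cytoplasmic ring GR-EGFP intensity difference per well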
#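 Buffer or medium: tet-free, stripped-serum medium; reagent: dexamethasone at 1.0 µM final, 30 min; incubation: 48 h induction, 1 h compound, 30 min dex at 37 °C; measured by: formaldehyde fixation, Hoechst nuclear stain, 10x automated fluorescence imaging; read-out: nuclear-to-cytoplasmic GR-EGFP distribution per well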
# pCIP destab – lowers stability of the mouse p/CIP coactivator protein. Q05BA5. F442A p/CIP-EGFP cells, EGFP fluorescence, 16 h. decrease of EGFP signal, % at 10 µM. actives 0.01% (n = 290,000);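 active means EGFP signal decrease of at least 30% at 10 µM or well 3 SD below plate mean, unless failing retest; inactive means the rest, including hits failing retest or dose response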
# Target sequence (Q05BA5 1-1403): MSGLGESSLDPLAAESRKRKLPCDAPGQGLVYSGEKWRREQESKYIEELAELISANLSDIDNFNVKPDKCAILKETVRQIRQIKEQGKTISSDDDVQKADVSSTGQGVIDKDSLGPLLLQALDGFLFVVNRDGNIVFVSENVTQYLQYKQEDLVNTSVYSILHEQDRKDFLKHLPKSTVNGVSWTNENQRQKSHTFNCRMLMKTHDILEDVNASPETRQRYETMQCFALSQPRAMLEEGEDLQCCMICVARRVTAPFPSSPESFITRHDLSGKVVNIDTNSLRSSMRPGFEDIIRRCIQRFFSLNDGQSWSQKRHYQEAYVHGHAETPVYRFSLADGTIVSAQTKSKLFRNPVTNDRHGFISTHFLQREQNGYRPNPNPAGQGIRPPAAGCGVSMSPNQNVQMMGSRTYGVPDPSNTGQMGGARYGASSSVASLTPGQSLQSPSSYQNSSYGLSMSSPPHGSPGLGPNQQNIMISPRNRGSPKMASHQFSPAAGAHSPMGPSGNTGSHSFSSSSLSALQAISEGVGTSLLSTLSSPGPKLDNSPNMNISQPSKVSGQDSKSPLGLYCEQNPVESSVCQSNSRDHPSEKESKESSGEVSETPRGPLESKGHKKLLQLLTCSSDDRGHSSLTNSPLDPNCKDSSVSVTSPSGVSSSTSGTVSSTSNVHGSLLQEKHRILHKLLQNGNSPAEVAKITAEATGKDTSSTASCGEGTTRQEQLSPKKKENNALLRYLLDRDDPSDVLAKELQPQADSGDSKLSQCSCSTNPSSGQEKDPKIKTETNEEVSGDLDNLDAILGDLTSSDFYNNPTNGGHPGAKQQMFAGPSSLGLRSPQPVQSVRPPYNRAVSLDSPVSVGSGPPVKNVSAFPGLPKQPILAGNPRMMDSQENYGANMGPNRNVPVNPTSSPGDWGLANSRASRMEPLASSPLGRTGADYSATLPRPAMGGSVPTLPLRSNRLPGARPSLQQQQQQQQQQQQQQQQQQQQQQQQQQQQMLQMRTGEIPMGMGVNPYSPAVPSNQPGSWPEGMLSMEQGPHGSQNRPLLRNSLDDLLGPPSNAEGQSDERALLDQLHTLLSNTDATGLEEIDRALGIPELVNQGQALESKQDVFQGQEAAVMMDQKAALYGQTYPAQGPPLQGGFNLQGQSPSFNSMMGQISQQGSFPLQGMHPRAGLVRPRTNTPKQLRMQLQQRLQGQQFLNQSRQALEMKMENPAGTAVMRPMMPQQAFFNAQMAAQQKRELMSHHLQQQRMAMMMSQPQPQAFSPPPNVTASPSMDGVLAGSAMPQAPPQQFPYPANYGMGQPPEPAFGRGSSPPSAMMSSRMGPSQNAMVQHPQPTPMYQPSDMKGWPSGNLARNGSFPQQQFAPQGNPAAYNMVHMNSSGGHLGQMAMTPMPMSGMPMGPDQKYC
# ABCB6 inh MLPCN – blocks the human ABCB6 transporter. AID 602162. actives 0.19% (n = 360,000). K562-ABCB6 porphyrin accumulation, flow cytometry, 1 h; active compounds read low. fluorescence ratio to DMSO, % at 10 µM;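 active means fluorescence ratio to DMSO below 75%, the collection mean minus 3 SD; inconclusive means too few cells collected in the well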;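 further: signal is porphyrin accumulated inside mitochondria; 100% equals median channel fluorescence of DMSO control wells; lower ratio means ABCB6 inhibition with less porphyrin fluorescence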
# KCC2 mod – modulates chloride dependent transport by human KCC2; Q9H2X9; KCC2 cells, thallium flux FluoZin-2 fluorescence; B-score of Tl+ flux slope (higher = more flux/activation; lower = inhibition) at 10 µM; actives 2.2% (n = 190,000); AID 1456;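 active means thallium flux slope and its plate-corrected score both differing from the plate sample mean at a set confidence after two filtering rounds, in either direction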;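 further: slope of fluorescence scaled to starting intensity during 10 to 20 s after thallium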
# KCC2 secondary – confirmation of human KCC2 transport modulators. HEK293-KCC2, thallium flux, FluoZin2 fluorescence; active compounds read high. shares compounds with KCC2 mod. normalised thallium flux (F/F0 slope) at 10 µM. actives 15% (n = 3,700);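 active means thallium flux slope above the same plate's solvent-only control mean plus 3 SD; inconclusive means the two replicate wells disagree; inactive means no significant difference from solvent-only control wells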
# KCC2 bumet counter – thallium flux persisting under bumetanide in KCC2 cells, counter-screen secondary assay; shares compounds with KCC2 mod; HEK293-KCC2 + bumetanide/ouabain, thallium flux FluoZin2; active compounds read high; actives 49% (n = 3,700); AID 1714; normalized thallium flux at 10 µM;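 active means thallium entry rate above the same plate's blocked-transporter control wells by more than 3 SD; inconclusive means the two repeat wells disagree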;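 further: raw slope of fluorescence over initial fluorescence between 10 and 20 s after thallium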
# KCC2 secondary2 – confirmation of human KCC2 transport modulators | shares compounds with KCC2 mod | HEK293-KCC2, thallium flux FluoZin2 fluorescence; actives lie on both sides; F/F0 rise rate, 10–20 s post-thallium | normalized thallium flux at 10 µM | actives 23% (n = 3,700) | AID 1715;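 active means thallium flux slope more than 3 SD above or below the plate's solvent-only control mean, mostly below; inconclusive means the two repeat wells disagreed; inactive means no significant shift from solvent-only controls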;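 further: raw slope with 0.1% DMSO as baseline and bumetanide as block control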
# HEK counter1 – counter-screen for KCC2 modulators: effect in parental HEK293 cells | actives 46% (n = 3,700) | shares compounds with KCC2 mod | AID 1716 | thallium flux FluoZin2, ouabain; baseline-ratio fluorescence slope, 10–20 s after thallium | thallium flux rate (normalised fluorescence) at 10 µM;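 active means thallium flux rate significantly above the same plate's solvent-only control wells, beyond their mean plus 3 SD; inconclusive means the two replicate wells gave conflicting results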
# KCC2 ouabain – modulates human KCC2 on retest with ouabain; shares compounds with KCC2 mod; HEK293-KCC2, thallium flux FluoZin2 fluorescence; bidirectional: low = inhibitor, high = activator; raw Tl+ flux slope (below DMSO = inhibition, above = activation) at 10 µM; actives 48% (n = 3,700);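 active means thallium flux slope beyond 3 SD from same-plate DMSO control mean in most replicates, usually higher, sometimes lower; inconclusive means repeat tests gave conflicting results; inactive means no significant difference from controls in most replicates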;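 further: slope of initial-normalized fluorescence between seconds 10 and 20 after thallium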
# HEK counter2 – parental HEK flux effect, counter-screen 2 | HEK293 parental, thallium flux FluoZin-2 fluorescence slope | actives 33% (n = 3,700) | thallium flux slope at 10 µM | shares compounds with KCC2 mod;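 active means thallium flux slope above the same plate's solvent-control mean plus 3 SD in both duplicate wells; inconclusive means duplicate wells that disagreed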;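 further: run without ouabain in cells lacking the KCC2 cotransporter; slope of fluorescence scaled to its starting value between 10 and 20 s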
# An asterisk follows results filed as active; ? = inconclusive; nt = no result given. The full list was thinned out, with hits kept by preference.
SMILES,V-ATPase pHluor,Dynein transport,pCIP destab,ABCB6 inh MLPCN,KCC2 mod,KCC2 secondary,KCC2 bumet counter,KCC2 secondary2,HEK counter1,KCC2 ouabain,HEK counter2
CCOC(=O)c1c(-c2ccc(C)o2)csc1NC(=O)COC(=O)c1cccs1,2.2,-0.934,4.9,89.0,-0.001,nt,nt,nt,nt,nt,nt
Cc1ccc(S(=O)(=O)CCC(=O)OCC(=O)N2c3ccccc3CC2C)cc1 (stereo not given),-3.8,nt,nt,94.0,nt,nt,nt,nt,nt,nt,nt
COc1ccc(-n2ncc3c2CC(C)(C)CC3NC(=O)c2ccc(OC)o2)cc1 (stereo not given),0.6,nt,0.3,98.0,nt,nt,nt,nt,nt,nt,nt
Cc1n[nH]c(=O)c2c(NC(=O)CSc3nnc(C4CC4)n3C)oc(C)c12,2.2,nt,nt,99.0,nt,nt,nt,nt,nt,nt,nt
CC(C)CC(c1nnnn1C1CCCCC1)N1CCN(c2ncccn2)CC1 (stereo not given),-0.8,-0.693,-30.8,101.0,0.638,nt,nt,nt,nt,nt,nt
COC(=O)C1=C(C)N(Cc2ccc(C)cc2)C(=O)/C1=C\c1ccc(O)c(OC)c1,-1.7,-2.07,1.8,112.0,nt,nt,nt,nt,nt,nt,nt
Cc1ccc(C(=O)NC(=S)NCC2CCCO2)cc1Br (stereo not given),-4.6,-0.52,-21.2,101.0,12*,0.01,0.0225*,0.0343,0.0279*,0.0275*,0.0121
NNc1nc2sc3c(c2c(=O)n1Cc1ccccc1)CCC3,-1.1,-0.729,-4.5,97.0,4.05*,0.0118,0.0169*,0.0373,?,?,0.0118
CC(=O)C1=C(C)Nc2ncnn2C1c1cccc(OCc2ccccc2)c1 (stereo not given),-0.4,1.58,-14.0,99.0,-3.44*,0.00789,0.006,0.0323,0.00672,0.0181*,0.0101
C/C(=N\NC(=S)NC(C)C)c1ccccc1OC(F)F,-4.3,0.424,-17.4,99.0,5.98*,0.00621,0.00966*,0.0328,0.0123*,0.0218,0.0151*
CCOC(=O)N/N=C(\CCC(=O)O)c1cccs1,2.0,1.37,4.5,99.0,7.24*,0.00944,0.00586,0.0332,0.00751,0.02,0.0105
COc1ccc(S(=O)(=O)N2CCCOC2CNC(=O)C(=O)NCc2ccncc2)cc1 (stereo not given),-1.1,nt,0.0,97.0,nt,nt,nt,nt,nt,nt,nt
Cc1ccc(Cc2c[nH]c(=S)s2)cc1,-0.3,0.601,13.2,100.0,194*,?,0.143*,0.109*,0.112*,0.136*,0.0994*
O=C(O)CSc1ncnc2sc3c(c12)CCC3,0.6,0.358,-15.2,107.0,7.81*,0.0159*,0.0348*,0.0307,0.0159*,0.0368*,0.0121*
Cc1ccc(C(=O)CSc2nc3c([nH]2)c(=O)n(C)c(=O)n3C)cc1,-2.4,-0.104,6.4,94.0,-0.891,nt,nt,nt,nt,nt,nt
CC(/C=C/c1ccccc1F)=N\NC(=O)c1ccc(Cl)cc1,-1.2,-0.786,-2.6,97.0,6.21*,0.0238*,0.0201*,?,0.0152*,0.0217*,0.0195*
COc1cc(-n2nc(C)c3c2OC(N)=C(C#N)C3c2ccccc2)c(Cl)c(Br)c1O (stereo not given),-3.7,-0.0344,-3.1,92.0,-2.57*,0.00626,0.00279*,0.0269*,0.00592*,0.014*,?
CN(Cc1ccccc1)C(=O)COC(=O)c1cc(=O)c2ccccc2o1,8.7,nt,nt,101.0,nt,nt,nt,nt,nt,nt,nt
Cc1cccc(Nc2nc(CC(=O)O)cs2)c1,-2.9,-0.148,13.3,107.0,-1.56,nt,nt,nt,nt,nt,nt
Cc1cc(C(=O)OCC(=O)Nc2cccc(S(=O)(=O)N(C)C)c2)c2ccccc2n1,-2.8,1.09,-2.2,95.0,-2.89*,0.00886,0.006,0.0295,0.00571*,0.0188,0.00926
O=C1c2cccnc2C(=O)N1Cc1ccccc1,-3.9,0.229,5.3,99.0,0.0445,nt,nt,nt,nt,nt,nt
CC(C)CC(c1nnnn1C1CCCC1)N1CCC(C(N)=O)CC1 (stereo not given),1.8,1.17,16.5,104.0,2.66*,0.00604,0.00439,0.0278,0.00788,0.0186,0.00954
C/C(=N\NC(=O)c1c(Cl)c(C)nn1C)c1ccc(NC(=O)C2CCC2)cc1,0.1,nt,19.1,102.0,nt,nt,nt,nt,nt,nt,nt
COc1cc2c(cc1OC)CN(Cc1ccccc1)CC2,-3.6,nt,1.1,101.0,nt,nt,nt,nt,nt,nt,nt
COCCNC(=S)N/N=C(\C)c1cccc(C(F)(F)F)c1,0.0,0.439,6.2,94.0,5.79*,0.0166,0.02*,0.0302,0.0124*,0.0186,0.0149*
SMILES,V-ATPase pHluor,Dynein transport,pCIP destab,ABCB6 inh MLPCN,KCC2 mod,KCC2 secondary,KCC2 bumet counter,KCC2 secondary2,HEK counter1,KCC2 ouabain,HEK counter2
C=CCn1c(=S)[nH]c2sccc2c1=O,2.1,0.765,13.6,96.0,7.77*,0.00678,0.0147*,0.0357,0.0166*,?,0.0192*
CCOc1ccc(NC(=O)COC(=O)c2c[nH]c3ccccc23)cc1,0.9,nt,nt,98.0,nt,nt,nt,nt,nt,nt,nt
CCOC(=O)C1=CCN(S(=O)(=O)c2ccc(C)cc2)C1c1cccc(Br)c1 (stereo not given),nt,nt,nt,95.0,nt,nt,nt,nt,nt,nt,nt
O=c1cc(/N=C/c2coc3cc(Br)ccc3c2=O)[nH]c(=S)[nH]1,1.3,-0.124,3.5,98.0,9.52*,0.0139*,0.0446*,0.0343,0.00886*,0.0259,0.0109
COc1ccccc1OCC(=O)NNC(=O)CSC(=S)N1CCCC1,-1.9,nt,nt,93.0,nt,nt,nt,nt,nt,nt,nt
CCOc1ccc(NC(=O)CN2CC(c3ccccc3)CC2=O)cc1 (stereo not given),-0.9,0.427,1.2,99.0,-2.76*,0.0105,0.00668,0.0306,0.00771,0.0743,0.0108
O=C(Cc1coc(-c2ccc(F)cc2)n1)Nc1ccccc1,0.8,1.46,1.2,94.0,-3.84*,0.0105,0.00568,?,0.00681,0.0355*,0.00978
O=C(O)c1cc(-c2ccccc2)n(-c2ccc(Cl)cc2)n1,-0.2,-1.43,-2.9,99.0,-1.6,nt,nt,nt,nt,nt,nt
Cc1ccc2c(Cl)cc(Cl)c(OCC(=O)Nc3cccc(S(=O)(=O)N(C)C)c3)c2n1,-1.0,-0.227,3.0,98.0,7.87*,0.0102,0.0187*,0.0339,0.0143*,0.03*,?
